In assay [1] the target is T1, Thromboxane A2 receptor (Homo sapiens, UniProt P21731).
T1 sequence (P21731 whole entry): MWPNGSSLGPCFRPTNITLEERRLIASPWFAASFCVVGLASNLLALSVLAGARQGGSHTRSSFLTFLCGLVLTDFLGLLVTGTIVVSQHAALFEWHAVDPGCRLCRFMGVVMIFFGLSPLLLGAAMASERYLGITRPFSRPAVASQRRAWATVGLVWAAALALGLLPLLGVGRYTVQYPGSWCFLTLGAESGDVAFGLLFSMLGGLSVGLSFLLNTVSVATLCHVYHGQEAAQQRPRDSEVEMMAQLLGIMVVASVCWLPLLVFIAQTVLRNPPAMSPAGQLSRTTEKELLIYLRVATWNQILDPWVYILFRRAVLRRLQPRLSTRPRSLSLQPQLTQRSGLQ
Put plainly: In vitro thromboxane-A2 receptor binding affinity to displace by 50% [3H]-SQ 29548 binding from washed human platelets.

Assay [2] concerns the target T2, Thromboxane-A synthase (Rattus norvegicus, UniProt P49430).
T2 sequence (P49430 whole entry): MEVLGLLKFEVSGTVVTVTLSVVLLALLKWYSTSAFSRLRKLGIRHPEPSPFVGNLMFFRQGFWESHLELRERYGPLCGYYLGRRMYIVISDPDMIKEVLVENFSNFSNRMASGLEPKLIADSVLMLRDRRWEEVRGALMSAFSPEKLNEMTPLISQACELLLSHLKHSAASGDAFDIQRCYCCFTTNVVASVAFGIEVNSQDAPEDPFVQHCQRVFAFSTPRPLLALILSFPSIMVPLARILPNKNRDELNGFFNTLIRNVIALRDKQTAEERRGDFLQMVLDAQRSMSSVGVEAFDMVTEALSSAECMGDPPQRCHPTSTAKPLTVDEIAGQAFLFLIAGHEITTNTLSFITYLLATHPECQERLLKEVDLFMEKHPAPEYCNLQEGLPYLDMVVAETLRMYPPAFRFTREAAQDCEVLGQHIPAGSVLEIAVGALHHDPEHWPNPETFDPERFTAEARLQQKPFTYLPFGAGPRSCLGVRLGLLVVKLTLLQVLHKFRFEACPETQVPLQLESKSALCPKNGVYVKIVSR
Put plainly: In vitro inhibition of thromboxane-A2 synthase in rat whole blood during clotting at 37 degrees Centigrade. The format is tissue-based. In short, it runs like this: (§1)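 Rat whole blood allowed to clot 1 h at 37 °C with test agent, then spun for serum, stored -20 °C. Serum TxB2 measured by RIA with [3H]TxB2 and rabbit antiserum, incubated 16–24 h at 4 °C, charcoal separation, scintillation counting.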

The species named for assay [3] is Homo sapiens. The assay can be described thus: Tested in vitro for the umolar concentration required to inhibit U-46,619-induced platelet aggregation in human platelet rich plasma (PRP). The format is functional. In short, it runs like this:
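Citrated human blood (3.8%, 9:1), PRP by centrifugation. PRP preincubated 5 min at 37 °C with vehicle or compound, then challenged with a submaximal U46619 concentration chosen from a concentration–response curve. Aggregation followed by photoelectric aggregometry.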

The target of assay [4] is T3, Thromboxane-A synthase (Rattus norvegicus) (UniProt P49430).
T3 sequence (whole entry): T2 sequence (P49430 whole entry)
Put plainly: Tested for in vitro inhibition of TxA synthase in rat whole blood at 1 uM. The format is tissue-based.

Assay [5] has as its target T3, Thromboxane-A synthase (Rattus norvegicus). Put plainly: Tested for the in vitro inhibition of thromboxane-A2 synthase in rat whole blood during clotting at 37 degrees Celsius at >1 uM. The format is tissue-based. In short, it runs like this:
as §1

Each structure is given as a SMILES string.

Broadly, the IC50 is the concentration that gives 50% inhibition. What is called inhibition is the drop in the measured response relative to a control, in per cent. A lower inhibition goes with little suppression.

On to `O=C(O)CCCCO/N=C(\C1CCCCC1)C(Cc1cccc(F)c1)n1ccnc1` (centres undefined), for which the values for the half-inhibitory concentration (IC50) in assay [1] and in assay [2] were 30 nM and 270 nM, respectively.
As to `CC(C)(CCO/N=C(\c1ccccc1)C(Cc1ccccc1)n1ccnc1)CC(=O)O` (centres undefined), the IC50 is 230 nM in assay [1] and 530 nM in assay [2].
Turning to `O=C(O)CCCCO/N=C(/c1ccccc1)C(Cc1ccccc1)n1ccnc1` (centres undefined), the IC50 was 2100 nM in assay [3], 1160 nM in assay [1] and 20 nM in assay [2].
In the case of `O=C(O)CCCCCO/N=C(\Cn1ccnc1)c1ccccc1`, the half-inhibitory concentration (IC50) in assay [1] is 74500 nM; in assay [2] it was greater than 1000 nM. In assay [4], this molecule yielded an inhibition of 2%.
On to `Cc1ccc(CC(/C(=N/OCCCCC(=O)O)C2CCCCC2)n2ccnc2)cc1` (centres undefined), for which the results for the IC50 in assay [1] and in assay [2] were 70 nM and 140 nM, respectively.
Take `CS(=O)(=O)c1ccc(CC(/C(=N/OCCCCC(=O)O)C2CCCCC2)n2ccnc2)cc1` (centres undefined): the IC50 in assay [1] was 230 nM; in assay [2], greater than 1000 nM. In assay [5], this molecule registered an inhibition of 32%.
Turning to `O=C(O)CCCCO/N=C(\C1CCCCC1)C(CC1CCCCC1)n1ccnc1` (centres undefined), the IC50 in assay [1] is 1900 nM; in assay [2], greater than 1000 nM. The inhibition in assay [5] is 43%.
`O=C(O)CCCCO/N=C(/C1CCCCC1)C(Cc1ccccc1)n1ccnc1` (centres undefined): the 50% inhibitory concentration (IC50) was 970 nM in assay [1] and 100 nM in assay [2].
Taken in the same sequence, the figures for `O=C(O)CCCCO/N=C(\c1ccccc1)C(Cc1ccc(Cl)cc1)n1ccnc1` (centres undefined) were 40 nM and 890 nM.
As for `O=C(O)CCCCO/N=C(\C1CCCCC1)C(Cc1ccccc1F)n1ccnc1` (centres undefined), the IC50 in assay [1] amounted to 300 nM; in assay [2], 350 nM.
Taken in the same sequence, the figures for `COc1ccc(CC(/C(=N/OCCCCC(=O)O)C2CCCCC2)n2ccnc2)cc1` (centres undefined) were 70 nM and 320 nM.
Consider `O=C(O)CCCCO/N=C(\Cn1ccnc1)C1CCCCC1`, for which the IC50 in assay [3] worked out at 2440 nM; in assay [1], 53100 nM; in assay [2], 40 nM.
With `O=C(O)CCCCO/N=C(/Cn1ccnc1)c1ccccc1`, the IC50 stood at 46200 nM in assay [1] and 270 nM in assay [2].
Consider `O=C(O)/C=C/CCO/N=C(\c1ccccc1)C(Cc1ccccc1)n1ccnc1` (centres undefined), for which the IC50 in assay [1] was 120 nM; in assay [2] it was greater than 1000 nM. The same molecule showed an inhibition in assay [5] of 26%.
On to `O=C(O)CCCCO/N=C(\Cn1ccnc1)c1ccccc1`, for which the IC50 was 14700 nM in assay [1] and 170 nM in assay [2].
Taken in the same sequence, the figures for `CC(/C(=N\OCCCCC(=O)O)c1ccccc1)n1ccnc1` (centres undefined) were 295000 nM and 160 nM.
With `O=C(O)CCCCO/N=C(\c1ccccc1)C(Cc1ccccc1)n1ccnc1` (centres undefined), the IC50 in assay [3] stood at 370 nM; in assay [1], 170 nM; in assay [2] it was 50 nM.
As to `CC(C)(CCCO/N=C(\c1ccccc1)C(Cc1ccccc1)n1ccnc1)C(=O)O` (centres undefined), the IC50 in assay [1] worked out at 4160 nM; in assay [2], 760 nM.
Turning to `O=C(O)/C=C/c1ccc(Cn2ccnc2)cc1` [OZAGREL], the IC50 in assay [1] is greater than 100000 nM.
As for `O=C(O)CCCCO/N=C(/c1ccccc1)C(Cc1ccc(Cl)cc1)n1ccnc1` (centres undefined), the IC50 was 170 nM in assay [1] and 250 nM in assay [2].
Regarding `O=C(CCCCO/N=C(\C1CCCCC1)C(Cc1ccccc1)n1ccnc1)NO` (centres undefined), the IC50 in assay [1] worked out at 520 nM; in assay [2], 710 nM.
Regarding `O=C(O)CCCCO/N=C(/c1ccccc1)C(Cc1ccc(F)cc1)n1ccnc1` (centres undefined), the results for the IC50 in assay [3], in assay [1] and in assay [2] were 280 nM, 530 nM and 60 nM, respectively.
As to `O=C(O)CCCCO/N=C(\C1CCCCC1)C(Cc1ccc(C(F)(F)F)cc1)n1ccnc1` (centres undefined), the IC50 in assay [1] was 50 nM; in assay [2], 900 nM.
Taken in the same sequence, the figures for `C/C(=N\OCCCCC(=O)O)C(Cc1ccccc1)n1ccnc1` (centres undefined) were 23400 nM and 200 nM.
Consider `CCCCCC/C(Cn1ccnc1)=N/OCCCCC(=O)O`, for which the IC50 in assay [1] came out at 12200 nM; in assay [2], 40 nM.
As to `O=C(O)CCCCCO/N=C(/c1ccccc1)C(Cc1ccccc1)n1ccnc1` (centres undefined), the IC50 is 970 nM in assay [1] and greater than 1000 nM in assay [2]. The same molecule gave an inhibition in assay [5] of 26%.
With `O=C(O)CCCO/N=C(\Cn1ccnc1)C1CCCCC1`, the 50% inhibitory concentration (IC50) in assay [1] was greater than 100000 nM; in assay [2], greater than 1000 nM. The inhibition in assay [4] came out at 8%.
Regarding `O=C(O)CCCCO/N=C(/c1cccnc1)c1cccc(C(F)(F)F)c1` [RIDOGREL], the IC50 in assay [3] is 3300 nM; in assay [1] it was 2100 nM; in assay [2], 30 nM.
On to `O=C(O)CCCCO/N=C(\C1CCCCC1)C(Cc1ccco1)n1ccnc1` (centres undefined), for which the values for the IC50 in assay [1] and in assay [2] were 280 nM and 100 nM, respectively.
Taken in the same sequence, the figures for `CCOC(=O)CCCCO/N=C(\C1CCCCC1)C(Cc1ccccc1)n1ccnc1` (centres undefined) were 1300 nM and 430 nM.
For `O=C(O)CCCCO/N=C(\Cn1ccnc1)c1cccnc1`, the results for the 50% inhibitory concentration (IC50) in assay [1] and in assay [2] were greater than 100000 nM and greater than 1000 nM, respectively. The same molecule had an inhibition in assay [4] of 24%.
On to `O=C(O)CCCCO/N=C(\C1CCCCC1)C(Cc1ccc(F)cc1)n1ccnc1` (centres undefined), for which the IC50 worked out at 300 nM in assay [3], 20 nM in assay [1] and 370 nM in assay [2].
Consider `O=C(O)/C=C/CCCO/N=C(\c1ccccc1)C(Cc1ccccc1)n1ccnc1` (centres undefined), for which the IC50 in assay [1] was 1040 nM; in assay [2], greater than 1000 nM. Further, the inhibition in assay [5] is 47%.
For the molecule `O=C(O)CCCO/N=C(/Cn1ccnc1)C1CCCCC1`, the IC50 in assay [1] was 49300 nM; in assay [2], greater than 1000 nM. In assay [4], this molecule returned an inhibition of 44%.
The molecule `O=C(O)Cc1ccc(CCNS(=O)(=O)c2ccc(Cl)cc2)cc1` [DALTROBAN] displayed an IC50 in assay [2] greater than 100000 nM.
Consider `CS(=O)(=O)c1ccc(/C(=N\OCCCCC(=O)O)C(Cc2ccccc2)n2ccnc2)cc1` (centres undefined), for which the half-inhibitory concentration (IC50) in assay [1] is 21000 nM; in assay [2], greater than 1000 nM. Also, the inhibition in assay [5] was 12%.
The like results for `O=C(O)COCCO/N=C(\c1ccccc1)C(Cc1ccccc1)n1ccnc1` (centres undefined) were, in that order, 880 nM, greater than 1000 nM and 28%.
The like results for `CC(/C(=N/OCCCCC(=O)O)c1ccccc1)n1ccnc1` (centres undefined) were, in that order, 73000 nM, greater than 1000 nM and 37%.
Taken in the same sequence, the figures for `O=C(O)CCCCO/N=C(\c1ccc(Br)cc1)C(Cc1ccccc1)n1ccnc1` (centres undefined) were 2390 nM, greater than 1000 nM and 15%.
For `O=C(O)CCCCO/N=C(\C1CCCCC1)C(Cc1ccccc1)n1ccnc1` (centres undefined), the IC50 in assay [3] is 440 nM; in assay [1] it was 80 nM; in assay [2] it was 60 nM.
Take `CCCCCC/C(=N\OCCCCC(=O)O)C(Cc1ccccc1)n1ccnc1` (centres undefined): the IC50 in assay [1] came to 3000 nM; in assay [2], 50 nM.
Turning to `O=C(O)CCCCCO/N=C(\Cn1ccnc1)C1CCCCC1`, the IC50 in assay [1] is 23900 nM; in assay [2] it was greater than 1000 nM. This molecule gave an inhibition in assay [4] of 19%.
Turning to `O=C(O)CCCCO/N=C(\c1ccccc1)C(Cc1ccc(F)cc1)n1ccnc1` (centres undefined), the results for the IC50 in assay [3], in assay [1] and in assay [2] were 210 nM, 40 nM and 390 nM, respectively.
In the case of `O=C(O)CCCCCO/N=C(\c1ccccc1)C(Cc1ccccc1)n1ccnc1` (centres undefined), the results for the IC50 in assay [1] and in assay [2] were 160 nM and 1100 nM, respectively.
`CSc1ccc(/C(=N\OCCCCC(=O)O)C(Cc2ccccc2)n2ccnc2)cc1` (centres undefined): the IC50 in assay [1] is 7500 nM; in assay [2], greater than 1000 nM. The molecule also gave an inhibition in assay [5] of 49%.
Take `CCCCCC/C(Cn1ccnc1)=N\OCCCCC(=O)O`: the IC50 in assay [1] was found to be 19700 nM; in assay [2] it was 360 nM.
Consider `O=C(O)CCCCO/N=C(\C1CCCCC1)C(Cc1ccccn1)n1ccnc1` (centres undefined), for which the results for the IC50 in assay [1] and in assay [2] were 3280 nM and 300 nM, respectively.
For the molecule `O=C(O)CCCO/N=C(\Cn1ccnc1)c1ccccc1`, the IC50 in assay [1] was greater than 100000 nM; in assay [2], greater than 1000 nM. The molecule further showed an inhibition in assay [4] of 17%.
With `O=C(O)CCCCO/N=C(\C1CCCCC1)C(Cc1cnccn1)n1ccnc1` (centres undefined), the IC50 is 190 nM in assay [1] and 70 nM in assay [2].
Regarding `O=C(O)CCCCO/N=C(/C1CCCCC1)C(Cc1cccc(F)c1)n1ccnc1` (centres undefined), the IC50 in assay [1] was found to be 140 nM; in assay [2], 250 nM.
As to `O=C(O)CCCCO/N=C(/Cn1ccnc1)C1CCCCC1`, the figures for the IC50 in assay [1] and in assay [2] were 27300 nM and 640 nM, respectively.

(Values after ChEMBL document CHEMBL1127376, “Agents combining thromboxane receptor antagonism with thromboxane synthase inhibition: [[[2-(1H-imidazol-1-yl)ethylidene]amino]oxy]alkanoic acids” (J Med Chem, 1994).)
